The source made the active and inactive calls. The calls are words filed in the database; no cut-off is given here.
What was measured:
[1] = test system: Radical scavenging activity; test: Antioxidant activity assessed as residual DPPH radical scavenging activity; type: functional
[2] = Antiinflammatory activity against human neutrophil assessed as inhibition of N-formyl-l-methionyl phenylalanine/cytochalasin B-induced superoxide anion generation by spectrophotometry; type: functional, cell-based
Method in brief: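 Ferricytochrome c (0.5 mg/mL) reduction, SOD-inhibitable, with 1 mM Ca2+. Neutrophils (6 × 10^5 cells/mL) equilibrated 2 min at 37 °C, then drug or 0.1% DMSO for 5 min. Cytochalasin B 1 µg/mL preincubation, then 100 nM FMLP for 3 min. A550 monitored continuously with stirring. IC50 computed; mean ± SEM, n = 3.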

[3] = (§1) Cytotoxicity against mouse […] cells by MTT assay; type: functional
Method in brief: (§2)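 Viability of RAW 264.7 cells taken as mitochondrial reduction of MTT to formazan. Formazan read at OD550.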

[4] = Therapeutic index, ratio of CC50 for mouse […] cells to EC50 for inhibition of lipopolysaccharide/interferon-gamma induced nitric oxide production in mouse […] cells; type: cell-based; settings: read-out: TI
RAW264.7 [5] = test: Antiinflammatory activity against mouse RAW264.7 cells assessed as reduction of lipopolysaccharide/interferon-gamma induced PGE2 production at 1 uM by EIA; type: functional
Method in brief: (§3)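 RAW 264.7 macrophages (passages 9–20) stimulated with LPS/IFN-γ; compound tested at 1, 3 and 10 µM. Supernatant PGE2 measured by competitive EIA: anti-PGE2 antibody plus peroxidase-PGE2 tracer, 1 h RT; TMB/H2O2 30 min; H2SO4 stop; A450. Results given as % inhibition.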

[6] = Antiinflammatory activity against mouse […] cells assessed as inhibition of lipopolysaccharide/interferon-gamma induced nitric oxide production; type: functional, cell-based; settings: Mus musculus; read-out: EC50
Method in brief: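 RAW 264.7 cells in DMEM/10% FCS, passages 9–20. Nitrite induced by LPS (1 µg/mL) plus IFN-γ (50 U/mL) for 18 h with or without compound. Griess reagent (1% sulfanilamide, 0.1% naphthylenediamine in 5% H3PO4) read at OD550. EC50 calculated.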

KB = test: Cytotoxicity activity against human KB cells assessed as growth inhibition at 10 ug/ml after 72 hrs sulforhodamine B assay; type: functional
Method in brief: (§4)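 Cells kept in RPMI-1640/10% FBS with antibiotics at 37 °C, 5% CO2. Trypsinized cells seeded and given compound from DMSO-diluted stock. Incubated 72 h, then fixed with 10% TCA. Stained 10 min with 0.4% sulforhodamine B in 1% HOAc, washed, dye dissolved in 10 mM Trizma. A515 read; growth relative to net protein increase of controls.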

A549 = test: Cytotoxicity activity against human A549 cells assessed as growth inhibition at 10 ug/ml after 72 hrs sulforhodamine B assay; type: functional; settings: A549, 72 h; method in brief: as §4
[7] = Antiinflammatory activity against human neutrophil assessed as inhibition of N-formyl-l-methionyl phenylalanine/cytochalasin B-induced elastase release; type: functional, cell-based
Method in brief: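 Neutrophils (6 × 10^5/mL) supplemented with 100 µM MeO-Suc-Ala-Ala-Pro-Val-p-nitroanilide, equilibrated 2 min at 37 °C, then given drug or 0.1% DMSO vehicle for 5 min. Activated with 100 nM FMLP plus 0.5 µg/mL cytochalasin B. Absorbance at 405 nm followed continuously. Release expressed as percent of drug-free activated control. IC50 computed; mean ± SEM, n = 3.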

[8] = Cytotoxicity activity against human KBVIN cells assessed as growth inhibition at 10 ug/ml after 72 hrs sulforhodamine B assay; type: functional; method in brief: as §4
RAW264.7 [9] = test: Antiinflammatory activity against mouse RAW264.7 cells assessed as reduction of lipopolysaccharide/interferon-gamma induced PGE2 production at 3 uM after 18 hrs; type: functional; settings: RAW264.7, 18 h; method in brief: as §3
DU-145 = test: Cytotoxicity activity against human DU145 cells assessed as growth inhibition at 10 ug/ml after 72 hrs sulforhodamine B assay; type: functional; settings: DU-145, 72 h; method in brief: as §4
RAW264.7 [10] = test: Antiinflammatory activity against mouse RAW264.7 cells assessed as reduction of lipopolysaccharide/interferon-gamma induced PGE2 production at 10 uM after 18 hrs; type: functional; settings: RAW264.7, 18 h; method in brief: as §3
Mus musculus = species: Mus musculus; test: as §1; type: functional; method in brief: as §2

Cc1ccc(C(=O)c2nc(C(=O)O)cc3c2[nH]c2ccccc23)cc1
Activity [1]: inactive | IC50 [2]: 6.27 µM | CC50 [3]: 17.7 µM | selectivity ratio [4]: 35 | inhibition at 1 µM (RAW264.7 [5]): 100% | EC50 [6]: 0.5 µM | GI50 (KB): > 40 µM | GI50 (A549): > 40 µM | IC50 [7]: 3.13 µM | GI50 [8]: > 40 µM | inhibition at 3 µM (RAW264.7 [9]): 100% | GI50 (DU-145): > 40 µM

Cc1ccccc1C(=O)c1nc(C(=O)O)cc2c1[nH]c1ccccc12
Activity [1]: inactive | IC50 [2]: 5.36 µM | selectivity ratio [4]: > 2000 | inhibition at 1 µM (RAW264.7 [5]): 0% | inhibition at 10 µM (RAW264.7 [10]): 100% | EC50 [6]: 2.58 µM | GI50 (KB): > 40 µM | GI50 (A549): > 40 µM | IC50 [7]: 14.8 µM | GI50 [8]: > 40 µM | inhibition at 3 µM (RAW264.7 [9]): 82% | GI50 (DU-145): > 40 µM

O=C(O)c1cc2c([nH]c3ccccc32)c(C(=O)c2ccc([N+](=O)[O-])cc2)n1
Activity [1]: inactive | IC50 [2]: 6.65 µM | CC50 [3]: 15 µM | selectivity ratio [4]: 5 | inhibition at 1 µM (RAW264.7 [5]): 0% | inhibition at 10 µM (RAW264.7 [10]): 100% | EC50 [6]: 2.94 µM | GI50 (KB): > 40 µM | GI50 (A549): > 40 µM | IC50 [7]: 6.21 µM | GI50 [8]: > 40 µM | inhibition at 3 µM (RAW264.7 [9]): 92% | GI50 (DU-145): > 40 µM

O=C(O)c1cc2c([nH]c3ccccc32)c(C(=O)c2cccc([N+](=O)[O-])c2)n1
Activity [1]: inactive

COc1cccc(C(=O)c2nc(C(=O)O)cc3c2[nH]c2ccccc23)c1
Activity [1]: inactive

Cc1ccc(C(O)c2nccc3c2[nH]c2ccccc23)cc1 (stereo unspecified)
IC50 [2]: > 30 µM | CC50 (Mus musculus): Non-toxic | selectivity ratio [4]: > 100 | inhibition at 1 µM (RAW264.7 [5]): 15% | EC50 [6]: 4.94 µM | GI50 (KB): 20.6 µM | GI50 (A549): 26.6 µM | IC50 [7]: > 30 µM | GI50 [8]: 9.29 µM | inhibition at 3 µM (RAW264.7 [9]): 29% | GI50 (DU-145): 13.8 µM

COc1ccc(C(=O)c2nc(C(=O)O)cc3c2[nH]c2ccccc23)cc1
Activity [1]: inactive | IC50 [2]: 16.1 µM | CC50 [3]: 43.1 µM | selectivity ratio [4]: 187 | inhibition at 1 µM (RAW264.7 [5]): 28% | EC50 [6]: 0.23 µM | GI50 (KB): > 40 µM | GI50 (A549): > 40 µM | IC50 [7]: 10.4 µM | GI50 [8]: > 40 µM | inhibition at 3 µM (RAW264.7 [9]): 98% | GI50 (DU-145): > 40 µM

O=C(O)c1cc2c([nH]c3ccccc32)c(C(=O)c2ccccc2[N+](=O)[O-])n1
Activity [1]: inactive | IC50 [2]: 17.6 µM | CC50 [3]: 12.8 µM | selectivity ratio [4]: 4 | inhibition at 1 µM (RAW264.7 [5]): 0% | inhibition at 10 µM (RAW264.7 [10]): 100% | EC50 [6]: 2.88 µM | GI50 (KB): > 40 µM | GI50 (A549): > 40 µM | IC50 [7]: 13.2 µM | GI50 [8]: > 40 µM | inhibition at 3 µM (RAW264.7 [9]): 97% | GI50 (DU-145): > 40 µM

O=C(O)c1cc2c([nH]c3ccccc32)c(C(=O)c2ccc(Br)cc2)n1
Activity [1]: inactive | IC50 [2]: 2.28 µM | CC50 [3]: 10.7 µM | selectivity ratio [4]: 20 | inhibition at 1 µM (RAW264.7 [5]): 98% | EC50 [6]: 0.53 µM | GI50 (KB): > 40 µM | GI50 (A549): > 40 µM | IC50 [7]: 1.99 µM | GI50 [8]: > 40 µM | inhibition at 3 µM (RAW264.7 [9]): 100% | GI50 (DU-145): > 40 µM

O=C(O)c1cc2c([nH]c3ccccc32)c(C(=O)c2ccccc2Br)n1
Activity [1]: inactive | IC50 [2]: 5.33 µM | CC50 [3]: 524 µM | selectivity ratio [4]: 75 | inhibition at 1 µM (RAW264.7 [5]): 0% | inhibition at 10 µM (RAW264.7 [10]): 96% | EC50 [6]: 6.96 µM | GI50 (KB): > 40 µM | GI50 (A549): > 40 µM | IC50 [7]: 3.07 µM | GI50 [8]: > 40 µM | inhibition at 3 µM (RAW264.7 [9]): 78% | GI50 (DU-145): > 40 µM

COc1ccccc1C(=O)c1nc(C(=O)O)cc2c1[nH]c1ccccc12
Activity [1]: inactive

Cc1cccc(C(=O)c2nc(C(=O)O)cc3c2[nH]c2ccccc23)c1
Activity [1]: inactive | CC50 [3]: 16.4 µM | selectivity ratio [4]: 34 | inhibition at 1 µM (RAW264.7 [5]): 98% | EC50 [6]: 0.47 µM | inhibition at 3 µM (RAW264.7 [9]): 100%

Cc1ccc(C(=O)c2nccc3c2[nH]c2ccccc23)cc1
IC50 [2]: > 30 µM | CC50 [3]: 52.8 µM | selectivity ratio [4]: 42 | inhibition at 1 µM (RAW264.7 [5]): 25% | inhibition at 10 µM (RAW264.7 [10]): 100% | EC50 [6]: 1.26 µM | GI50 (KB): > 40 µM | GI50 (A549): > 40 µM | IC50 [7]: > 30 µM | GI50 [8]: > 40 µM | inhibition at 3 µM (RAW264.7 [9]): 99% | GI50 (DU-145): > 40 µM

O=C(c1ccc([N+](=O)[O-])cc1)c1nccc2c1[nH]c1ccccc12
IC50 [2]: > 30 µM | CC50 [3]: 3.86 µM | selectivity ratio [4]: 6 | inhibition at 1 µM (RAW264.7 [5]): 0% | inhibition at 10 µM (RAW264.7 [10]): 100% | EC50 [6]: 0.66 µM | GI50 (KB): > 40 µM | GI50 (A549): > 40 µM | IC50 [7]: > 30 µM | GI50 [8]: > 40 µM | inhibition at 3 µM (RAW264.7 [9]): 100% | GI50 (DU-145): > 40 µM

CC(=O)c1nc(C(N)=O)cc2c1[nH]c1ccccc12 [STELLARINES A]
IC50 [2]: 14.5 µM | CC50 [3]: 19.8 µM | selectivity ratio [4]: 21 | inhibition at 1 µM (RAW264.7 [5]): 0% | inhibition at 10 µM (RAW264.7 [10]): 90% | EC50 [6]: 0.92 µM | GI50 (KB): > 40 µM | GI50 (A549): > 40 µM | IC50 [7]: 5.82 µM | GI50 [8]: > 40 µM | inhibition at 3 µM (RAW264.7 [9]): 90% | GI50 (DU-145): > 40 µM

O=C(O)c1cc2c([nH]c3ccccc32)c(C(=O)c2ccccc2)n1
Activity [1]: inactive | IC50 [2]: 17.7 µM | CC50 [3]: 564 µM | selectivity ratio [4]: 155 | inhibition at 1 µM (RAW264.7 [5]): 0% | inhibition at 10 µM (RAW264.7 [10]): 90% | EC50 [6]: 3.65 µM | GI50 (KB): > 40 µM | GI50 (A549): > 40 µM | IC50 [7]: 13.4 µM | GI50 [8]: > 40 µM | inhibition at 3 µM (RAW264.7 [9]): 12% | GI50 (DU-145): > 40 µM

Source: ChEMBL document CHEMBL1681731, “Synthesis, in vitro anti-inflammatory and cytotoxic evaluation, and mechanism of action studies of 1-benzoyl-β-carboline and 1-benzoyl-3-carboxy-β-carboline derivatives” (Bioorg Med Chem, 2011)
